This passage reports cytotoxicity results from ChEMBL document CHEMBL4513216, “Probing the Open Global Health Chemical Diversity Library for Multistage-Active Starting Points for Next-Generation Antimalarials” (ACS Infect Dis, 2020).

The nature of this data set: Toxicity liver stage against HepG2, at 10uM. Format: cell-based. Also on record: test concentration 10 uM, cell line HepG2-A16-CD81EGFP. The conditions noted are these: human, HepG2-A16-CD81EGFP cells; read-out: INHIBITION
An outline of the steps:
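Uninfected HepG2-A16-CD81EGFP cells, 3 × 10^3 per well, 1536-well, plated on prespotted compound at 10 μM final, parasite-free screening media added to match infected plates; puromycin 10 μM positive, DMSO 0.5% negative; run in parallel with 48 h PbLuc assay at 37 °C, 5% CO2; viability by CellTiter-Glo luminescence, normalized to controls.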
As to `CSC(CNS(=O)(=O)c1cnn(C)c1)c1cccc(Cl)c1` (stereo not drawn), the cytotoxicity at 10 µM was 4.63%.

Consider `Cc1noc(C)c1C(=O)NCC(O)c1ccc(F)cc1F` (stereo not drawn), for which the cytotoxicity at 10 µM is -3.56%.

Regarding `COc1ccc(C(CN2CCN(C)CC2)Nc2ncccn2)cc1` (stereo not drawn), the cytotoxicity at 10 µM worked out at 5.54%.

Regarding `CN(C)C(=O)c1cnn2c1OCCC2`, the cytotoxicity at 10 µM is -6.59%.

Turning to `CCN(Cc1ccc(S(C)(=O)=O)cc1)Cc1nc(COC)no1`, the cytotoxicity at 10 µM is -10.8%.

As to `COC1CN(C(=O)COC(C)=O)CCC(=O)N(C)c2ccccc21` (stereo not drawn), the cytotoxicity at 10 µM is -3.03%.

As to `Cc1cccc(CN2CCc3ncnc(Oc4cccnc4)c3CC2)n1`, the cytotoxicity at 10 µM was -139%.

For the compound `COC(=O)NCCC(=O)NCC1(c2cccc(Cl)c2)CC1`, the cytotoxicity at 10 µM is -4.31%.

Turning to `O=C(Cc1csc(-c2ccco2)n1)N1CCSCC1`, the cytotoxicity at 10 µM is -16.2%.

As for `CC(NC(=O)C1=NN(C)C(=O)CC1)c1ccc(Cl)cc1Cl` (stereo not drawn), the cytotoxicity at 10 µM is -10.4%.

As for `CCOC(=O)C1(NC(=O)CCNc2cc(C)ccc2OC)CCCCC1`, the cytotoxicity at 10 µM was 6.47%.

With `O=S(=O)(NCC1(O)CCOc2ccccc21)c1ccccc1F` (stereo not drawn), the cytotoxicity at 10 µM was determined as 7.22%.

Take `Cc1ccc(CCNc2ncc(C)c(-c3ccnn3C)n2)s1`: the cytotoxicity at 10 µM came to 9.68%.

`CCN(C)c1ncnc2c1CCN(S(=O)(=O)c1ccccc1)CC2`: the cytotoxicity at 10 µM is -106%.

In the case of `COCC1CC2(CCN(C(=O)c3cncc(C)c3)CC2)CO1` (stereo not drawn), the cytotoxicity at 10 µM was -155%.

On to `Cc1cc(=O)n2c3c(cc(S(=O)(=O)NC4CC4)cc13)CCC2`, for which the cytotoxicity at 10 µM is -32.3%.

Turning to `c1cnn(-c2ccc(CN3CCOC(Cn4cncn4)C3)cc2)c1` (stereo not drawn), the cytotoxicity at 10 µM was -13.6%.

On to `CCc1ccc(CNC(=O)Nc2cc(C)on2)s1`, for which the cytotoxicity at 10 µM was -11.6%.

Turning to `Cc1ccc(-c2nc(CCNC(=O)NCC(C)(C)C(N)=O)co2)cc1`, the cytotoxicity at 10 µM is -10.1%.

Regarding `CCc1nc(C)sc1CN1CC[C@@](O)(CCOC)[C@H](C)C1`, the cytotoxicity at 10 µM was -1.18%.

With `Cc1nccc(NCc2cncc3c2CCN(CC2CCOC2)C3)n1` (stereo not drawn), the cytotoxicity at 10 µM was -41.5%.

For the compound `O=C(Nc1nncs1)N(Cc1cccc(F)c1)C1CC1`, the cytotoxicity at 10 µM was determined as 47.6%.

Turning to `Cc1nn(C)c(C)c1-c1ccc(=O)n(C(C)C(=O)NC2CC2)n1` (stereo not drawn), the cytotoxicity at 10 µM was found to be 0.0475%.

Take `CCC(C)CNC(=O)[C@@H]1CCCN1c1nccc(Nc2ccccc2)n1` (stereo partly drawn): the cytotoxicity at 10 µM is 3.57%.

On to `CO[C@H]1CN(S(=O)(=O)c2cn(C)cn2)[C@@H]2CCCO[C@H]12`, for which the cytotoxicity at 10 µM was -132%.

On to `CCC(C#N)NC(=O)COC1CCCCC1` (stereo not drawn), for which the cytotoxicity at 10 µM worked out at 5.48%.

As for `CCOCC1CN(S(=O)(=O)Cc2ccccc2)Cc2nccn2C1` (stereo not drawn), the cytotoxicity at 10 µM is -105%.

`CC(=O)c1cccc(NC(=O)NCCCc2nc(C(C)C)no2)c1`: the cytotoxicity at 10 µM amounted to 2.16%.

Take `O=C(NCCCN1CCOCC1)c1ccc(-c2ccccc2)[nH]c1=O`: the cytotoxicity at 10 µM was -2.48%.

`c1ccc(CO[C@H]2CN(c3ncccn3)C[C@@]23CCCO3)cc1`: the cytotoxicity at 10 µM was -6.11%.

Regarding `O=C(Cn1c(=O)n(Cc2ccco2)c2ncccc21)NC1CCCCC1`, the cytotoxicity at 10 µM is 4.73%.

As to `O=C(c1cnc(-c2ccccc2)s1)N1CCC2(CC1)OCCO2`, the cytotoxicity at 10 µM was 2.42%.

In the case of `CC(C)C(C(=O)N1CCCN(Cc2nccn2C)CC1)N1CCCC1` (stereo not drawn), the cytotoxicity at 10 µM is -13%.

For `Cc1nccn1C1CCCN(C(=O)CCOCC(F)(F)F)C1` (stereo not drawn), the cytotoxicity at 10 µM is -11.4%.

Turning to `Cc1cc(C)c(CNC(=O)NC2COc3ccccc3C2)c(=O)[nH]1` (stereo not drawn), the cytotoxicity at 10 µM was -13.8%.

Regarding `CCc1cnc(CN(C)C2CCN(CCc3cccs3)C2)o1` (stereo not drawn), the cytotoxicity at 10 µM was -16.8%.

`CN1CCC(c2cccc(Cc3ccc(F)cc3)n2)CC1`: the cytotoxicity at 10 µM was -3.45%.

For the compound `O=C(CNc1ccc(F)cc1OCC(F)(F)F)NCC(F)(F)F`, the cytotoxicity at 10 µM is 3.87%.

For the compound `COCC(C)NC(=O)c1sccc1-n1cnnn1` (stereo not drawn), the cytotoxicity at 10 µM was -0.132%.

As for `CN(C)c1ccccc1C(=O)N1CCCC(c2cccc(C(=O)O)c2)C1` (stereo not drawn), the cytotoxicity at 10 µM is -6.11%.

Regarding `CCc1nc(C)c(C(=O)NCCN2CCCC2)s1`, the cytotoxicity at 10 µM was determined as 1.94%.

Turning to `CN1CCCC(c2cccc(-c3cccc(C(F)(F)F)c3)n2)C1` (stereo not drawn), the cytotoxicity at 10 µM is -6.47%.

`Cc1c(Cl)c(C(F)(F)F)nn1C(C)C(=O)NN1CCN(C)CC1` (stereo not drawn): the cytotoxicity at 10 µM is -7.85%.

On to `O=C(C1CCC1)N1CCC(C2CCN(Cc3ccc(Cl)cc3)C2)CC1` (stereo not drawn), for which the cytotoxicity at 10 µM is -10.5%.

As to `Cc1ccc(N2CCCC(N(C)c3nn4cc(C)nc4s3)C2)nn1` (stereo not drawn), the cytotoxicity at 10 µM worked out at 8.45%.

In the case of `COc1ccc(OCC(=O)NS(=O)(=O)c2ccc(Br)s2)cc1`, the cytotoxicity at 10 µM was -0.383%.

For the compound `CN(C)CCn1nc(C2CCN(Cc3ccccc3)C2)c2cccnc21` (stereo not drawn), the cytotoxicity at 10 µM was -7.47%.

Turning to `Cc1c[nH]c(CN2CCOC(c3ccc(F)cc3)C2)c(C)c1=O` (stereo not drawn), the cytotoxicity at 10 µM was -1.82%.

In the case of `COCCn1ccc(NC(=O)CNC(=O)CC(C)(C)C)n1`, the cytotoxicity at 10 µM was found to be 17.3%.

On to `N#Cc1cccc(S(=O)(=O)N2CCCCC2CCN2CCCC2=O)c1` (stereo not drawn), for which the cytotoxicity at 10 µM is -16.9%.

With `CCN1CCOC(CNCc2cccc(OCc3ccccn3)c2)C1` (stereo not drawn), the cytotoxicity at 10 µM is -13.4%.

On to `Cn1cnc2c1CCN(CCOc1ccc(C#N)cc1)C2`, for which the cytotoxicity at 10 µM is -9.47%.

On to `Cc1cnn(CCC(=O)N2CCCC(c3cc(C(N)=O)[nH]n3)C2)c1` (stereo not drawn), for which the cytotoxicity at 10 µM was -7.32%.

Turning to `CC(C)C(CNCc1cccc2c1OCO2)N1CCOCC1` (stereo not drawn), the cytotoxicity at 10 µM is -49.1%.

In the case of `Cc1cc(C)n(CCC(=O)N2CCCC(c3cc(C(N)=O)[nH]n3)C2)n1` (stereo not drawn), the cytotoxicity at 10 µM is -29.3%.

In the case of `CC(C)OC(=O)[C@@H]1CCN(C(=O)c2ccccn2)[C@@H]1c1ccc(F)cc1`, the cytotoxicity at 10 µM was 4.81%.

For the compound `Cc1nc(NC(=O)N[C@H](CO)c2ccccc2)sc1C`, the cytotoxicity at 10 µM is -7.32%.

As to `CCCn1cnc(NC(=O)NCC2CCS(=O)(=O)C2)n1` (stereo not drawn), the cytotoxicity at 10 µM was determined as 10.3%.

Consider `Nc1nc(Nc2ccccc2)cc(N2CCNCC2)n1`, for which the cytotoxicity at 10 µM is 1.23%.

On to `Cc1ccc(C#N)c(N2CCC(c3nccn3CCN(C)C)CC2)n1`, for which the cytotoxicity at 10 µM was -5.47%.

Consider `O=C(Nc1ccc(Cl)cn1)C1CCCN(CCc2ccncc2)C1` (stereo not drawn), for which the cytotoxicity at 10 µM was -8.87%.

For the compound `CCCc1ncc(CNC2(c3ccc(Cl)cc3)CC2)cn1`, the cytotoxicity at 10 µM was -31.6%.

As for `O=C1CC(c2ccc(F)cc2)c2snc(C(=O)O)c2N1` (stereo not drawn), the cytotoxicity at 10 µM was determined as 0.833%.

Take `c1ccc(CN2C[C@@H]3COC[C@]3(COCc3ccncc3)C2)nc1`: the cytotoxicity at 10 µM was -76.1%.

For `O=C1CSC(c2ccc(O)cc2)c2c(n(C3CCOCC3)[nH]c2=O)N1` (stereo not drawn), the cytotoxicity at 10 µM is 2.84%.

With `O=C(O)c1ccc(F)c(S(=O)(=O)N2CCOc3ccccc32)c1`, the cytotoxicity at 10 µM is -4.28%.

Regarding `O=C(c1ccncc1F)N1Cc2nc(CN3CCCCC3)oc2C1`, the cytotoxicity at 10 µM was -105%.

Turning to `CCOC(=O)C1CC2(CCOCC2)N2CCC(=O)N12` (stereo not drawn), the cytotoxicity at 10 µM came to 2.39%.

With `COc1ccc(CNC(=O)NCc2nc(C)c(C)s2)cn1`, the cytotoxicity at 10 µM is 8.73%.

In the case of `O=C(CN1CCCCCC1)NCc1ccc2[nH]c(=O)[nH]c2c1`, the cytotoxicity at 10 µM is -2.86%.

As to `Cc1cnn(CCC(=O)NS(=O)(=O)N2CCc3ccccc32)c1`, the cytotoxicity at 10 µM came to 4.72%.

`Cc1ccc(F)c(N2CCCC(Nc3nccn4cnnc34)C2=O)c1` (stereo not drawn): the cytotoxicity at 10 µM was -0.115%.

Take `COc1cccc(CCNC(=O)c2ccc(=O)n(C)c2)c1`: the cytotoxicity at 10 µM was -9.08%.

As for `CCN1CCC(NC(=O)CN2CCCC2Cn2cncn2)CC1` (stereo not drawn), the cytotoxicity at 10 µM turned out to be 6.54%.

As for `O=C(NCc1ccnc(OCC(F)(F)F)c1)NCC1CCCO1` (stereo not drawn), the cytotoxicity at 10 µM was -4.05%.

For `CCS(=O)(=O)N1C[C@@H](c2cc(O)nc(C)n2)[C@H](c2ccccc2F)C1`, the cytotoxicity at 10 µM amounted to 7.17%.

Regarding `Cn1cnnc1C1CCCN(C(=O)c2cnc3ccccc3n2)C1` (stereo not drawn), the cytotoxicity at 10 µM came out at 0.577%.

On to `Cc1cccc(C(=O)N2CCSCC2)c1NC(=O)c1cccnc1`, for which the cytotoxicity at 10 µM was -2.83%.

Take `O=C(c1cc(-c2ccn(CC3CC3)n2)n2ccccc12)N1CCCO1`: the cytotoxicity at 10 µM worked out at 5.07%.

As for `Cc1cccn2cc(CN3CCC(N4CCN(C)C4=O)CC3)nc12`, the cytotoxicity at 10 µM is 7.31%.

`Cc1ccc(-c2nnc(C(C)N3CCc4cncnc4C3)o2)cc1` (stereo not drawn): the cytotoxicity at 10 µM came to 0.776%.

Take `CCOC(=O)N1CCN(c2nc(NC)c3ccccc3n2)CC1`: the cytotoxicity at 10 µM was -9.75%.

As for `Cc1nnc(N2C[C@H](OCCCn3cccn3)[C@H]3OCCC[C@H]32)s1`, the cytotoxicity at 10 µM was determined as 13.8%.

In the case of `COCCN1CC(C(=O)N(CCN(C)C)Cc2ccc(C)s2)CC1=O` (stereo not drawn), the cytotoxicity at 10 µM was determined as 1.98%.

In the case of `O=C(CNc1nc(C(F)(F)F)cs1)N1CCc2sccc2C1`, the cytotoxicity at 10 µM worked out at 15.1%.

Take `COCC(=O)N1CCN2C(=O)OC[C@H]2C1`: the cytotoxicity at 10 µM is 1.82%.

As for `Cn1cc(CN2CCC(c3cc(CCO)[nH]n3)C2)cn1` (stereo not drawn), the cytotoxicity at 10 µM turned out to be 3.19%.

Regarding `Cc1ccsc1CN(C)CCc1scnc1C`, the cytotoxicity at 10 µM is -17.6%.

Take `O=C(Cn1cc(-c2ccccc2)ncc1=O)Nc1ccncc1`: the cytotoxicity at 10 µM turned out to be 11%.

On to `NC(=O)CC1c2cccnc2C(=O)N1Cc1ccccc1` (stereo not drawn), for which the cytotoxicity at 10 µM was -5.8%.

Take `Cc1nc(CN2CCCC(N(C)Cc3nccn3C)C2)no1` (stereo not drawn): the cytotoxicity at 10 µM was -16.8%.

In the case of `CCOC1COC2(CCN(c3cccc(C)n3)CC2)C1` (stereo not drawn), the cytotoxicity at 10 µM was -2.16%.

As for `OC(CNCCn1cccn1)c1ccc(C(F)(F)F)cc1` (stereo not drawn), the cytotoxicity at 10 µM is -5.4%.

In the case of `COc1ccccc1NC(=O)c1cc2c([nH]c1=O)CCCC2=O`, the cytotoxicity at 10 µM was -4.14%.

In the case of `CCOc1cc(CNC(=O)C(C#N)c2nc(C)cs2)ccc1OC(F)F` (stereo not drawn), the cytotoxicity at 10 µM was found to be 8.61%.

In the case of `CCCN1CCC(NCc2ccncc2)CC1`, the cytotoxicity at 10 µM is -6.79%.

With `Cc1cc(C)c(-n2cccn2)c(CN2CCOCC(CN(C)C)C2)c1` (stereo not drawn), the cytotoxicity at 10 µM is -8.83%.

In the case of `Cc1nc(C)c(CN2CCC(N(C)Cc3nnc(C4CC4)o3)C2)s1` (stereo not drawn), the cytotoxicity at 10 µM is -4.18%.
